# Measurements from different studies.
# Each line is one published result; the experiments were not run side by side.
# Cell line: K562
Structure (SMILES),assay,conditions,IC50 [nM]
COc1cc(C=NNc2ncnc3c2cnn3-c2ccccc2)ccc1O,"cell growth or viability, XTT",72 h,3240
CC[C@@H](C)[C@H](N)C(=O)N1Cc2ccccc2C1,"cell growth or viability, ATP luminescence",,> 60000
CCCCc1ccc2[nH]c(NC(=O)OC)nc2c1,"cell growth or viability, CCK-8",72 h,61.2
O=C1CCCCC1C1C2C=CC=CC1C(CCCCOC1CCCCO1)=C2 (centres unmarked),"cell growth or viability, flow cytometry",,27
CCCCN(Cc1ccc(C(=O)NO)cc1)C(=O)Nc1ccccc1,"cell growth or viability, ATP luminescence",72 h,2260
N[C@@H](CC(=O)N1CCN(C(c2ccc(F)cc2)c2ccc(F)cc2)CC1)C(=O)N1Cc2ccccc2C1,"cell growth or viability, ATP luminescence",48 h,40800
CN1c2ccccc2C(=O)N2[C@H](C(=O)Nc3ccc(C(=O)Nc4ccccc4N)cc3)Cc3c([nH]c4ccccc34)[C@@H]12,cell growth or viability,,1900
C[C@H](O)C(=O)CCCCCCC(=O)Nc1cccc(-c2cn(-c3ccccc3)nn2)c1,"cell growth or viability, thymidine uptake",,7120
CC(C)(C)SCCCC1=CC2C=CC=CC1C2C1CCCCC1=O (centres unmarked),"cell growth or viability, flow cytometry",,28
O=C1NCCc2[nH]c(-c3ccncc3)cc21,cell growth or viability,,> 10000
c1ccc(-c2n[nH]cc2-c2ccnc(-c3ccc(OCCn4ccnc4)cc3)c2)nc1,"cell growth or viability, XTT",72 h,20000
CC(=O)OCCC1=CC2C=CC=CC1C2C1CCCCC1=O (centres unmarked),"cell growth or viability, flow cytometry",,39
CC(C)C[C@H](NC(=O)[C@H](Cc1ccccc1)NC(=O)c1cnccn1)B(O)O,"cell growth or viability, ATP luminescence",,5.6
CCOC(=O)CCC1=CC2C=CC=CC1C2C1CCCCC1=O (centres unmarked),"cell growth or viability, flow cytometry",,21
C[C@@H](O)C(=O)CCCCCCC(=O)Nc1ccccc1,"cell growth or viability, thymidine uptake",,62500
N#CCCC1=CC2C=CC=CC1C2C1CCCCC1=O (centres unmarked),"cell growth or viability, flow cytometry",,57
CC(=O)O[C@@H]1OC=C2[C@@H](OC(C)=O)C[C@H]3[C@]4(C)CC[C@H]5C(C)(C)CCC[C@]5(C)[C@H]4C[C@@H](O)[C@]3(C)[C@H]21,"NF-κB activity, inhibitor, luciferase",TNF-stimulated,6000
